2 molecules from ChEMBL document CHEMBL2331494, “First synthesis and biological evaluation of indeno[2,1-e]pyrazolo[3,4-b]pyrazin-5-one and related derivatives” (2013) can be followed below.

Molecules are shown by their SMILES. In brackets after ≈: the same amount, converted by molar mass.

What all share (type): functional
For one assay, the system named is Fusarium oxysporum. Description: Antifungal activity against Fusarium oxysporum AUMC 5119 assessed as diameter of growth inhibition zone at 20 mg/ml at 28 degC after 7 days. Conditions: AUMC 5119, 168 h, read-out: DIZ. In short, it runs like this: (§1)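 Inocula: each fungus grown 7 days in Sabouraud's dextrose broth (30 ml per flask). Plates were 10 cm Petri dishes with 1 ml microbial suspension and 15 ml Sabouraud's dextrose agar each. Compound solutions were applied and the diameter of the growth inhibition zone was recorded.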

In another assay the test system is Candida albicans. Description: Antifungal activity against Candida albicans AUMC 418 assessed as diameter of growth inhibition zone at 20 mg/ml at 28 degC after 7 days. Conditions: AUMC 418, 168 h, read-out: DIZ. The gist of the method: as §1
In a further assay the test system is Escherichia coli. Description: Antibacterial activity against Escherichia coli AUMC B-53 assessed as diameter of growth inhibition zone at 20 mg/ml at 28 degC after 48 hrs. Particulars: AUMC B-53, 48 h, read-out: DIZ. In short, it runs like this:
(§2)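 Inocula: each bacterial strain grown 48 h in nutrient broth (30 ml per flask). For the assay, 1 ml microbial suspension and 15 ml nutrient agar were poured into each 10 cm Petri plate, compound solutions were applied, and the diameter of the inhibition zone was read.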

Assay [1] has as its system Scopulariopsis brevicaulis. Description: Antifungal activity against Scopulariopsis brevicaulis AUMC 729 assessed as diameter of growth inhibition zone at 20 mg/ml at 28 degC after 7 days. Particulars: AUMC 729, 168 h, read-out: DIZ. In short, it runs like this: as §1
The next assay has as its system Staphylococcus aureus. Description: Antibacterial activity against Staphylococcus aureus AUMC B-54 assessed as diameter of growth inhibition zone at 20 mg/ml at 28 degC after 48 hrs. Conditions: AUMC B-54, 48 h, read-out: DIZ. The gist of the method: as §2
For another assay, the system named is Geotrichum candidum. Description: Antifungal activity against Geotrichum candidum AUMC 226 assessed as diameter of growth inhibition zone at 20 mg/ml at 28 degC after 7 days. Conditions: AUMC 226, 168 h, read-out: DIZ. In short, it runs like this: as §1
The test system of a further assay is Micrococcus luteus. Description: Antibacterial activity against Micrococcus luteus AUMC B-112 assessed as diameter of growth inhibition zone at 20 mg/ml at 28 degC after 48 hrs. Conditions: AUMC B-112, 48 h, read-out: DIZ. The gist of the method:
as §2

The subject of assay [2] is Trichophyton rubrum. Description: Antifungal activity against Trichophyton rubrum AUMC 1804 assessed as growth inhibition at 28 degC after 7 days. Conditions: for MIC: Trichophyton rubrum, AUMC 1804, 168 h.
In the next assay the test system is Serratia marcescens. Description: Antibacterial activity against Serratia marcescens AUMC B-55 assessed as diameter of growth inhibition zone at 20 mg/ml at 28 degC after 48 hrs. Particulars: AUMC B-55, 48 h, read-out: DIZ. In short, it runs like this:
as §2

Assay [3] has as its system Trichophyton rubrum. Description: Antifungal activity against Trichophyton rubrum AUMC 1804 assessed as diameter of growth inhibition zone at 20 mg/ml at 28 degC after 7 days. Conditions: AUMC 1804, 168 h, read-out: DIZ. The gist of the method: as §1
Assay [4] relates to Aspergillus flavus. Description: Antifungal activity against Aspergillus flavus AUMC 3214 assessed as growth inhibition at 28 degC after 7 days. Particulars: for MIC: Aspergillus flavus, AUMC 3214, 168 h.
Another assay concerns Bacillus cereus. Description: Antibacterial activity against Bacillus cereus AUMC B-52 assessed as diameter of growth inhibition zone at 20 mg/ml at 28 degC after 48 hrs. Conditions: AUMC B-52, 48 h, read-out: DIZ. The gist of the method: as §2
In assay [5] the test system is Aspergillus flavus. Description: Antifungal activity against Aspergillus flavus AUMC 1276 assessed as diameter of growth inhibition zone at 20 mg/ml at 28 degC after 7 days. Conditions: AUMC 1276, 168 h, read-out: DIZ. The gist of the method:
as §1

The subject of a further assay is Pseudomonas aeruginosa. Description: Antibacterial activity against Pseudomonas aeruginosa AUMC B-73 g assessed as diameter of growth inhibition zone at 20 mg/ml at 28 degC after 48 hrs. Conditions: read-out: DIZ. In short, it runs like this:
as §2

For `Cc1nn(-c2ccccc2)c2nc3c(nc12)/C(=N/N=c1/[nH]c(-c2ccccc2)cs1)c1ccccc1-3`, the zone of inhibition at 20000 µg/mL with Fusarium oxysporum worked out at 0 mm; with Candida albicans it was 0 mm; with Escherichia coli, 8 mm; in assay [1], 0 mm; in the assay with Staphylococcus aureus, 10 mm; with Geotrichum candidum, 10 mm. Also, the zone of inhibition at 20000 µg/mL in the assay with Micrococcus luteus was 0 mm; in the assay with Serratia marcescens, 0 mm; in the assay with Trichophyton rubrum [3] it was 30 mm; in the assay on Bacillus cereus it was 0 mm; in the assay on Aspergillus flavus [5], 16 mm; with Pseudomonas aeruginosa it was 0 mm. In addition, the entries for the “diameter of the inhibition zone (DIZ)” value in the assay on Trichophyton rubrum [2] and with Aspergillus flavus [4] were 14 mm and 12 mm, respectively. For the same molecule, the values for the MIC in the assay on Trichophyton rubrum [2] and with Aspergillus flavus [4] were 300 µg/mL (≈ 0.618 mM) and 2500 µg/mL (≈ 5.15 mM), respectively.
As for `Cc1nn(-c2ccccc2)c2nc3c(nc12)/C(=C/c1ccccc1Cl)c1ccccc1-3`, the zone of inhibition at 20000 µg/mL with Fusarium oxysporum stood at 0 mm; with Candida albicans, 0 mm; with Escherichia coli, 8 mm; in assay [1] it was 0 mm; in the assay with Staphylococcus aureus, 10 mm; with Geotrichum candidum, 0 mm. Further, the zone of inhibition at 20000 µg/mL came to 0 mm in the assay on Micrococcus luteus; 0 mm with Serratia marcescens; 26 mm in the assay on Trichophyton rubrum [3]; 0 mm with Bacillus cereus; 9 mm in the assay with Aspergillus flavus [5]; 8 mm with Pseudomonas aeruginosa. Besides, the entries for the “diameter of the inhibition zone (DIZ)” value in the assay with Trichophyton rubrum [2] and in the assay with Aspergillus flavus [4] were 10 mm and 9 mm, respectively. Also, the MIC in the assay on Trichophyton rubrum [2] was determined as 600 µg/mL (≈ 1.43 mM); with Aspergillus flavus [4], 20000 µg/mL (≈ 47.5 mM).

The MIC is the smallest concentration in the dilution series that meets the test's criterion for growth inhibition.
